Sampled rows, rich in hits. Any-hit rate of the full collection: about 2.8%.
MDM2 E3 inh = blocks human Mdm2 ubiquitin ligase activity; signal enhancement, % at 5 µM; cell-based MDM2 ubiquitination luciferase reporter, 2 h; 0 = plate control, 100 = twice control, blank-subtracted; 0.11% of 210,000 active;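 active = signal enhancement of 30% or more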;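 also: luminescence tracks abundance of the self-degrading MDM2-luciferase fusion protein; higher signal means inhibition of MDM2 E3 ligase activity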
Target sequence (Q00987 whole entry, looked up, the tested form may be a part): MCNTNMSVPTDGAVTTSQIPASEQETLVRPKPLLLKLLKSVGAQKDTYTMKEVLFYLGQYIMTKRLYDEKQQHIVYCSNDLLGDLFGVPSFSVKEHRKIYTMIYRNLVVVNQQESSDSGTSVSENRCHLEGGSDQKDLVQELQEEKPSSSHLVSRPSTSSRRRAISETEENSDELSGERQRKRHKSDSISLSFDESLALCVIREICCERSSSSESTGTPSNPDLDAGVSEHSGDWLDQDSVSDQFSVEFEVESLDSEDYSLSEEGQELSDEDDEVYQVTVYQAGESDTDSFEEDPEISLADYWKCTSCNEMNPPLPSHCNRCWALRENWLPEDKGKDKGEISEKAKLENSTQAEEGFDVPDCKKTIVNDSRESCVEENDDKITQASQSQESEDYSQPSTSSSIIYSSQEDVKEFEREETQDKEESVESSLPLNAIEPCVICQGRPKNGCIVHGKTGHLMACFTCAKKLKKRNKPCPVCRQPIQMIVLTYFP
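system = mammalian cells stably expressing self-ubiquitinating, self-degrading MDM2 E3–luciferase fusion | quantity = 2000 cells per well seeded | incubation = 4 h cell settling then 2 h compound exposure, 37 °C | signal = SteadyLite luminescence, 15 min reagent step | benchmarks = plate control and blank wells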
NPY-Y1 PAM-ag = potentiates or activates human NPY-Y1 receptor | AID 1304 | activation, % at 3.6 µM | NPY-Y1 expressing cells, potentiator/agonist activation | P25929 | 0.37% of 220,000 active; in the data active = activation above about 33%, passing the limit was not always enough;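 also: cells stimulated with NPY at EC10 then isoproterenol at EC100; 0% = low agonist plus stimulus and 100% = saturating agonist plus stimulus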
NPY Y2 blocker = blocks the human neuropeptide Y Y2 receptor. P49146. NPY-Y2 expressing cells, antagonist mode. inhibition, % at 2.7 µM. 0.99% of 140,000 active;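 also: 0% = vehicle with agonist challenge and 100% = reference antagonist with challenge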
Measles CPE = protection of cells from measles virus; Measles virus-infected cells, CPE protection, absorbance; protection (pct of control), % at 4 µM; 1.5% of 140,000 active; AID 841; in the data active = protection mostly above about 24%, no sharp cut-off; inactive = mostly below about 26%
NPY2 pot ag = human NPY-Y2 potentiation or agonism, primary screen; P49146; cells expressing NPY-Y2, potentiator/agonist read-out; activation, % at 3.6 µM; 0.45% of 220,000 active; AID 1359; in the data active = activation above about 27%;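 also: cells stimulated with NPY near EC25 plus isoproterenol at EC100; 0% = vehicle plus submaximal agonist and 100% = vehicle plus saturating agonist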
NPY Y1 blocker = antagonists of human neuropeptide Y receptor Y1; 1% of 200,000 active; HEK293-CNG Y1 cells, membrane potential fluorescence; NPY at EC95, then isoproterenol; AID 1040; P25929; inhibition, % at 3.6 µM;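 active = inhibition above the campaign mean inhibition of all tested compounds plus 3 SD, cut at about 20% in these data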;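 also: 0% = DMSO wells given NPY plus isoproterenol and 100% = isoproterenol alone without NPY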
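material = HEK293 cells with Y1 receptor plus CNG channel | also added = NPY 25 nM then isoproterenol 1 µM plus Ro 20-1724 25 µM | schedule = dye 3 h, compound 60 min room temperature, stimulation 45 min | measured by = membrane potential fluorescence | benchmarks = high control isoproterenol alone, low control NPY with isoproterenol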
NPY-Y1 ant conf = human NPY-Y1 antagonism, confirmation; shares compounds with NPY Y1 blocker; HEK293-CNG NPY-Y1, membrane potential fluorescence, cAMP; NPY challenge against isoproterenol-raised cAMP; inhibition, % at 3.6 µM; 21% of 1,200 active; AID 1254; in the data active = inhibition above about 20%;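 also: 0% = vehicle with agonist plus stimulus and 100% = stimulus alone without agonist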
NPY-Y2 antag ct = counter-screen for NPY-Y1 antagonists: human NPY-Y2 antagonism | shares compounds with NPY Y1 blocker | HEK293 NPY-Y2 CNG membrane potential fluorescence; cells given NPY, then isoproterenol | AID 1255 | 28% of 1,200 active | inhibition, % at 3.6 µM;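 also: 0% = DMSO with agonist challenge and 100% = reference antagonist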
* marks the source's active call; other numbers are inactive results. Rule as the data show it, unless noted: active = inhibition above about 17%; inactive = the rest.

`CC(=O)Nc1ccccc1OC(C)C(=O)NC(C)c1ccc(F)cc1` (stereo unspecified) gave MDM2 E3 inh -0.6, NPY-Y1 PAM-ag -22.2, NPY Y2 blocker 2.7, Measles CPE 30.0, NPY2 pot ag -0.2 and NPY Y1 blocker -1.0.
`COc1ccc(C2C(C(=O)Nc3cccc(OC)c3)c3ccccc3C(=O)N2C)cc1` (stereo unspecified) gave MDM2 E3 inh -3.6, NPY-Y1 PAM-ag 10.7, NPY2 pot ag 2.4 and NPY Y1 blocker 3.0.
For COc1ccc(NC(=O)C(C)N2C(=O)c3ccccc3C2=O)cc1S(=O)(=O)N1CCOCC1 (stereo unspecified) the results were MDM2 E3 inh -3.7, NPY-Y1 PAM-ag 2.8, NPY2 pot ag 6.4 and NPY Y1 blocker 2.3.
`COCCNc1nc2nonc2nc1N(C)Cc1cccc2cnccc12` gave MDM2 E3 inh 47.8*, NPY-Y1 PAM-ag 0.7, NPY2 pot ag -7.9, NPY Y1 blocker 27.3*, NPY-Y1 ant conf 2.5 and NPY-Y2 antag ct 1.4.
Screening CC(C)(C)NC(=O)c1oc2ccccc2c1COc1ccccc1 returned NPY-Y1 PAM-ag -46.9, NPY Y2 blocker 13.3, Measles CPE 14.5, NPY2 pot ag -7.2, NPY Y1 blocker 28.0*, NPY-Y1 ant conf 26.4* and NPY-Y2 antag ct 13.6.
`O=C(NN=C1CCCCC1)c1ccccc1OCc1ccc(F)cc1` gave MDM2 E3 inh -10.8, NPY-Y1 PAM-ag -51.7, NPY Y2 blocker 5.3, Measles CPE 8.0, NPY2 pot ag -44.2, NPY Y1 blocker 29.7*, NPY-Y1 ant conf -1.6 and NPY-Y2 antag ct 3.4.
`Cc1cccc(OCCNC(=O)c2ccc(Oc3ccc(C(F)(F)F)cc3[N+](=O)[O-])cc2)c1` gave MDM2 E3 inh 4.9, NPY-Y1 PAM-ag -40.6, NPY Y2 blocker 8.7, Measles CPE 14.5, NPY2 pot ag -27.5, NPY Y1 blocker 21.6*, NPY-Y1 ant conf 28.5* and NPY-Y2 antag ct 15.0.
For CN1CCN(/C=N/c2c(C#N)cnn2C)CC1 the results were MDM2 E3 inh -13.7, NPY-Y1 PAM-ag -7.5, NPY Y2 blocker 4.2, Measles CPE 4.0, NPY2 pot ag 1.4 and NPY Y1 blocker -5.7.
For O=C(COc1ccccc1[N+](=O)[O-])NCCC1=CCCCC1 the results were MDM2 E3 inh -1.5, NPY-Y1 PAM-ag 2.2, NPY2 pot ag -8.2 and NPY Y1 blocker 2.6.
COc1ccccc1NC(=O)CSc1nc(N)c(-c2ccccc2)c(=O)[nH]1 was read as MDM2 E3 inh 0.7, NPY-Y1 PAM-ag -6.2, NPY2 pot ag -45.2, NPY Y1 blocker 73.6*, NPY-Y1 ant conf 54.7* and NPY-Y2 antag ct 67.6*.
For CCn1cc(CNC(=S)Nc2cccc(Cl)c2C)cn1 the results were MDM2 E3 inh -5.9, NPY-Y1 PAM-ag -5.2, NPY2 pot ag -3.0 and NPY Y1 blocker -0.4.
COc1ccc(C2c3[nH]c4ccccc4c3CCN2Cc2cccn2-c2ncccn2)cc1C (stereo unspecified) was read as MDM2 E3 inh -8.5, NPY-Y1 PAM-ag -11.8, NPY2 pot ag -4.5, NPY Y1 blocker 67.3*, NPY-Y1 ant conf 41.3* and NPY-Y2 antag ct 32.5*.
`CCOC(=O)c1c(NC(=O)C(F)(OC)C(F)(F)F)sc(C(=O)N2CCCCC2)c1C` (stereo unspecified) gave MDM2 E3 inh -13.6, NPY-Y1 PAM-ag -14.8, NPY Y2 blocker 2.0, Measles CPE 23.8, NPY2 pot ag 8.8, NPY Y1 blocker 21.9*, NPY-Y1 ant conf 9.3 and NPY-Y2 antag ct 4.4.
`CCOc1ccccc1NC(=O)c1ccccc1-c1nc(-c2ccccc2OC)no1` gave MDM2 E3 inh -9.7, NPY-Y1 PAM-ag -73.5, NPY Y2 blocker 15.9, Measles CPE 1.7, NPY2 pot ag -72.6, NPY Y1 blocker 42.5*, NPY-Y1 ant conf 23.5* and NPY-Y2 antag ct 22.8*.
`O=C(c1cc(-c2cccs2)on1)N1CCN(c2ccccc2)CC1` gave MDM2 E3 inh -21.3, NPY-Y1 PAM-ag -31.6, NPY Y2 blocker 13.1, NPY2 pot ag -22.1, NPY Y1 blocker 25.4*, NPY-Y1 ant conf 7.7 and NPY-Y2 antag ct 9.5.
COc1cc(C)c(C)cc1S(=O)(=O)N1CCN(Cc2ccc3c(c2)OCO3)CC1 was read as MDM2 E3 inh -4.5, NPY-Y1 PAM-ag -43.2, NPY Y2 blocker 10.6, Measles CPE 25.1, NPY2 pot ag -22.8, NPY Y1 blocker 24.1*, NPY-Y1 ant conf 12.9 and NPY-Y2 antag ct 11.3.
For COc1ccc(CCNS(=O)(=O)c2ccc(OC)cc2)cc1 the results were MDM2 E3 inh 5.8, NPY-Y1 PAM-ag -8.4, NPY Y2 blocker 7.8, Measles CPE 6.3, NPY2 pot ag -28.6, NPY Y1 blocker 22.9*, NPY-Y1 ant conf 10.3 and NPY-Y2 antag ct 7.2.
C=CC(C)(C)c1cc2cc3ccoc3cc2oc1=O was read as NPY-Y1 PAM-ag -10.3, NPY Y2 blocker 5.8, Measles CPE 7.4, NPY2 pot ag 0.2 and NPY Y1 blocker 3.0.
`Cc1ccc(N/C(N)=N/c2nc(C)cc(N3CCCCC3)n2)c(C)c1` gave MDM2 E3 inh -43.6, NPY-Y1 PAM-ag 24.6, NPY2 pot ag 22.7 and NPY Y1 blocker 0.1.
`Cc1ccc(C(=O)c2cc([N+](=O)[O-])ccc2N2CCCCC2)cc1` gave MDM2 E3 inh -3.5, NPY-Y1 PAM-ag -62.2, NPY Y2 blocker 16.2, Measles CPE 18.0, NPY2 pot ag -1.7, NPY Y1 blocker 22.0*, NPY-Y1 ant conf 11.9 and NPY-Y2 antag ct 26.1*.
COc1cc(NC(=O)c2cnn3c(C(F)F)cc(C4CC4)nc23)c(OC)cc1Cl was read as MDM2 E3 inh 16.5, NPY-Y1 PAM-ag -18.1, NPY2 pot ag -5.3 and NPY Y1 blocker 0.7.
For CCN(CC(O)COCc1ccc(Cl)cc1)C1CCCCC1 (stereo unspecified) the results were MDM2 E3 inh -23.5, NPY-Y1 PAM-ag -1.1, NPY2 pot ag -4.7 and NPY Y1 blocker 5.9.
CCN1C(=O)S/C(=C/c2ccc(Sc3nc4ccccc4[nH]3)o2)C1=O was read as MDM2 E3 inh -5.1, NPY-Y1 PAM-ag -7.9, NPY Y2 blocker 6.5, Measles CPE 20.5, NPY2 pot ag 13.7 and NPY Y1 blocker -3.8.
`COc1ccccc1CN(Cc1cc2cc(C)ccc2[nH]c1=O)Cc1nnnn1Cc1ccco1` gave MDM2 E3 inh -4.8, NPY-Y1 PAM-ag -18.1, NPY Y2 blocker 15.1, Measles CPE 22.2, NPY2 pot ag -8.8, NPY Y1 blocker 33.2*, NPY-Y1 ant conf 20.6* and NPY-Y2 antag ct 9.9.
`CC(NC(=O)COC(=O)CCNC(=O)c1ccco1)C12CC3CC(CC(C3)C1)C2` (stereo unspecified) gave MDM2 E3 inh 0.2, NPY-Y1 PAM-ag -30.5, NPY Y2 blocker 4.1, Measles CPE 9.9, NPY2 pot ag -24.7, NPY Y1 blocker 20.3*, NPY-Y1 ant conf 22.1* and NPY-Y2 antag ct 27.1*.

Compound activity deposited in PubChem BioAssay by several laboratories.
